Converted amounts (≈) assume the structure as drawn.
Key:
[1] = test system: Human alphaherpesvirus 1; assay: Antiviral activity against HSV1 2931 infected in African green monkey Vero cells assessed as inhibition of virus replication at 0.01 ug/ml after 24 hrs relative to control; format: functional; details: Human alphaherpesvirus 1, 2931, Vero
How it was run: (§1)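 Vero monolayers infected with HSV-1 strain 2931 at about 1 PFU/cell, adsorbed 2 h, then overlaid with maintenance medium containing drug. Supernatants harvested 24 h later and titered on Vero monolayers.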

[2] = test system: Human alphaherpesvirus 1; assay: Antiviral activity against HSV1 2931 infected in African green monkey Vero cells assessed as inhibition of virus replication at 10 ug/ml after 24 hrs relative to control; format: functional; details: Human alphaherpesvirus 1, 2931, Vero; how it was run: as §1
[3] = Cytotoxicity against mouse P815 cells assessed as growth inhibition after 96 hrs; format: cell-based; details: read-out: ID50
How it was run: (§2)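 Mouse leukemic lines grown in McCoy's medium with 15% fetal calf serum, starting at 40 000–60 000 cells/mL. Nucleoside added from a 50-fold concentrate; triplicate loosely capped tubes held at 37 °C in 5% CO2 for 96 h, controls reaching ~10^6 cells/mL. Cells counted electronically; percent growth inhibition calculated and the concentration for 50% inhibition reported.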

[4] = test system: Human alphaherpesvirus 1; assay: Antiviral activity against HSV1 2931 infected in African green monkey Vero cells assessed as inhibition of virus replication at 1 ug/ml after 24 hrs relative to control; format: functional; details: Human alphaherpesvirus 1, 2931, Vero; how it was run: as §1
[5] = test system: Human alphaherpesvirus 1; assay: Antiviral activity against HSV1 2931 infected in African green monkey Vero cells assessed as inhibition of virus replication at 0.1 ug/ml after 24 hrs relative to control; format: functional; details: Human alphaherpesvirus 1, 2931, Vero; how it was run: as §1
[6] = test system: Human alphaherpesvirus 1; assay: Antiviral activity against HSV1 2931 infected in African green monkey Vero cells assessed as inhibition of virus replication at 100 ug/ml after 24 hrs relative to control; format: functional; details: Human alphaherpesvirus 1, 2931, Vero; how it was run: as §1
[7] = Cytotoxicity against mouse L5178Y cells assessed as growth inhibition after 96 hrs; format: cell-based; details: read-out: ID50; how it was run: as §2
[8] = test system: Human alphaherpesvirus 1; assay: Potency index, ratio of compound activity to vidarabine activity against HSV1 2931; format: functional

SMILES	inhibition at 0.01 µg/mL [1] [%]	inhibition at 10 µg/mL [2] [%]	GI50 at 96 h [3] [µg/mL]	inhibition at 1 µg/mL [4] [%]	inhibition at 0.1 µg/mL [5] [%]	inhibition at 100 µg/mL [6] [%]	GI50 at 96 h [7] [µg/mL]	Ratio [8]
Cc1cn([C@@H]2O[C@H](CO)[C@@H](O)[C@@H]2O)c(=O)[nH]c1=O	< 90	100	13 (≈ 50.3 µM)	> 90	< 90	100	> 100	
Nc1nc(=O)n([C@@H]2O[C@H](CO)[C@@H](O)[C@@H]2F)cc1Br	< 90	100	> 10	> 99	> 90		10 (≈ 30.9 µM)	
Nc1ccn([C@@H]2O[C@H](CO)[C@@H](O)[C@@H]2F)c(=O)n1	< 90	> 99.9	0.05 (≈ 0.204 µM)	> 90	> 90	> 100	0.05 (≈ 0.204 µM)	
Nc1nc(=O)n([C@@H]2O[C@H](CO)[C@@H](O)[C@@H]2F)cc1F	< 90	> 99.9	0.4 (≈ 1.52 µM)	> 99	> 90		0.5 (≈ 1.9 µM)	
Nc1nc(=O)n([C@@H]2O[C@H](CO)[C@@H](O)[C@@H]2F)cc1Cl	< 90	> 99.9	1 (≈ 3.58 µM)	< 90	< 90		1.4 (≈ 5.01 µM)	
Cl.Nc1nc(=O)n([C@@H]2O[C@H](CO)[C@@H](O)[C@@H]2F)cc1I	> 90	100	14	> 100	> 99	100	48	1000
O=c1ccn([C@@H]2O[C@H](CO)[C@@H](O)[C@@H]2F)c(=O)[nH]1	< 90	> 99	> 10	> 99	< 90		> 10	
O=c1[nH]c(=O)n([C@@H]2O[C@H](CO)[C@@H](O)[C@@H]2F)cc1F	< 90	100	0.7 (≈ 2.65 µM)	> 100	> 99		1 (≈ 3.79 µM)	
O=c1[nH]c(=O)n([C@@H]2O[C@H](CO)[C@@H](O)[C@@H]2F)cc1Cl	< 90	> 100	3.4 (≈ 12.1 µM)	< 90	< 90		1.4 (≈ 4.99 µM)	
O=c1[nH]c(=O)n([C@@H]2O[C@H](CO)[C@@H](O)[C@@H]2F)cc1Br	< 90	> 100	1.6 (≈ 4.92 µM)	> 99	< 90		0.9 (≈ 2.77 µM)	
Nc1nc(=O)n([C@@H]2O[C@H](CO)[C@@H](O)[C@@H]2O)cc1I	< 90	> 100	0.08 (≈ 0.217 µM)	> 90	< 90		0.2 (≈ 0.542 µM)	
O=c1[nH]c(=O)n([C@@H]2O[C@H](CO)[C@@H](O)[C@@H]2O)cc1I	< 90	> 90	16 (≈ 43.2 µM)	< 90	< 90	> 100	30 (≈ 81.1 µM)	
Cc1cn([C@@H]2O[C@H](CO)[C@@H](O)[C@@H]2F)c(=O)[nH]c1=O [5-METHYL-2'-FLUOROARAURACIL]	< 90	100	1.9 (≈ 7.3 µM)	> 99.9	> 90		1.6 (≈ 6.15 µM)	
Nc1ccn([C@@H]2O[C@H](CO)[C@@H](O)[C@@H]2O)c(=O)n1 [CYTARABINE]	< 90	> 100	0.02 (≈ 0.0822 µM)	> 90	< 90	> 100	0.02 (≈ 0.0822 µM)	
O=c1[nH]c(=O)n([C@@H]2O[C@H](CO)[C@@H](O)[C@@H]2F)cc1I [FIALURIDINE]	< 90	> 100	0.8 (≈ 2.15 µM)	> 99.9	> 90		0.9 (≈ 2.42 µM)	
Nc1nc(=O)n([C@H]2C[C@H](O)[C@@H](CO)O2)cc1I [IBACITABINE]	< 90	> 99.9	> 100	> 90	< 90		> 100	
O=c1[nH]c(=O)n([C@H]2C[C@H](O)[C@@H](CO)O2)cc1I [IDOXURIDINE]	< 90	> 90	0.9 (≈ 2.54 µM)	< 90	< 90	100	4.2 (≈ 11.9 µM)	
